Molecules are shown by their SMILES.

Data set [1] concerns the target Tyrosine-protein kinase JAK2 (Homo sapiens) (UniProt O60674). Put plainly: Inhibition of human recombinant JAK2 (808 to end residues) assessed as residual activity at 10 uM using KTFCGTPEYLAPE as substrate incubated for 40 mins in presence of [gamma-33P]ATP at Km concentration by radiometric assay relative to control.
Data set [2] deals with Vascular endothelial growth factor receptor 2 (Homo sapiens) (UniProt P35968). Description: Inhibition of human recombinant KDR (790 to end residues) assessed as residual activity at 10 uM using myelin basic protein as substrate incubated for 40 mins in presence of [gamma-33P]ATP at Km concentration by radiometric assay relative to control.
Sequence of Vascular endothelial growth factor receptor 2 (Homo sapiens) (P35968 whole entry): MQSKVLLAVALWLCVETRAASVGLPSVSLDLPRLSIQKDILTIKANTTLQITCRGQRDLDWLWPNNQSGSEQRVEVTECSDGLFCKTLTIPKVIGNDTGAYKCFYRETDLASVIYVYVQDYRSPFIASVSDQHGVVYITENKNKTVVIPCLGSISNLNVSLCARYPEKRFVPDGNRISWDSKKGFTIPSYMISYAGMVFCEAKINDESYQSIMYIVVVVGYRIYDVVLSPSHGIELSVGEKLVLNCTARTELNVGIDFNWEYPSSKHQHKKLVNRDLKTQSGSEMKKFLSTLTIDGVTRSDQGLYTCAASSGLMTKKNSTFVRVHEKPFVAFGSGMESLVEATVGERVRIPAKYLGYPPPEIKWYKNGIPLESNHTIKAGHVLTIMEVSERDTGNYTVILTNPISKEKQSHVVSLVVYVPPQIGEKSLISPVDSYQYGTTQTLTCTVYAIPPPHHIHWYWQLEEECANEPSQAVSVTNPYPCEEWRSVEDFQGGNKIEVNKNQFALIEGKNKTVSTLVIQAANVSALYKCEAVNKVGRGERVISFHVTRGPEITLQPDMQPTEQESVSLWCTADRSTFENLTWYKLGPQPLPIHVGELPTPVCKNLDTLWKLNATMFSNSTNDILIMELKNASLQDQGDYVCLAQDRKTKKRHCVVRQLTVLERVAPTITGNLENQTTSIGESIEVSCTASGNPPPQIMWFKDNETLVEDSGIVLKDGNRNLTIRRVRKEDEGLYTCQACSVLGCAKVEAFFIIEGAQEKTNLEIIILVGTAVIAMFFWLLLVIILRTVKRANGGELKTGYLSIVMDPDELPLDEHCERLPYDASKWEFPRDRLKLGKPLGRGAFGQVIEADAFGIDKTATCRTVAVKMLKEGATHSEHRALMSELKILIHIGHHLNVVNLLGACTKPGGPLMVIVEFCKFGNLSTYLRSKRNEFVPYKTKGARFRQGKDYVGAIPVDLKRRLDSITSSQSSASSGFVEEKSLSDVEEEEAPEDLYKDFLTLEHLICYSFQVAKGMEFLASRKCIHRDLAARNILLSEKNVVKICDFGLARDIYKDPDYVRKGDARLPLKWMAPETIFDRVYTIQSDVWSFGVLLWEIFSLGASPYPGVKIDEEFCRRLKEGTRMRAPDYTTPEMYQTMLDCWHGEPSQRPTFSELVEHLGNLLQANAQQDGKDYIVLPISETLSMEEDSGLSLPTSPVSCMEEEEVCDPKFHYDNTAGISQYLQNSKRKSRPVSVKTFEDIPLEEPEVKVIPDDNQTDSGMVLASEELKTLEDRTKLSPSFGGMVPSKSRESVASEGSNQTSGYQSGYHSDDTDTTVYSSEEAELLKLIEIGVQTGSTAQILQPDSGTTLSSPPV
A short description of data set [3]: Half life in rat microsomes at 1 uM in presence of NADPH. It is filed as ADME, Microsome.
Data set [4] has as its target Rho-associated protein kinase 1 (Homo sapiens) (UniProt Q13464). Description: Inhibition of recombinant human ROCK1 (17 to 535 residues) assessed as residual activity at 10 uM using KEAKEKRQEQIAKR as substrate incubated for 40 mins in presence of [gamma-33P]ATP at Km concentration by radiometric assay relative to control.
Data set [5] addresses Serine/threonine-protein kinase 10 (Homo sapiens) (UniProt O94804). Put plainly: Inhibition of human recombinant LOK (1 to 348 residues) assessed as residual activity at 10 uM using RLGRDKYKTLRQI as substrate incubated for 40 mins in presence of [gamma-33P]ATP at Km concentration by radiometric assay relative to control.
The target of data set [6] is Inhibitor of nuclear factor kappa-B kinase subunit alpha (Homo sapiens) (UniProt O15111). Put plainly: Inhibition of human full length recombinant IKKalpha assessed as residual activity at 10 uM using peptide as substrate incubated for 40 mins in presence of [gamma-33P]ATP at Km concentration by radiometric assay relative to control.
Sequence of Inhibitor of nuclear factor kappa-B kinase subunit alpha (Homo sapiens) (O15111 whole entry): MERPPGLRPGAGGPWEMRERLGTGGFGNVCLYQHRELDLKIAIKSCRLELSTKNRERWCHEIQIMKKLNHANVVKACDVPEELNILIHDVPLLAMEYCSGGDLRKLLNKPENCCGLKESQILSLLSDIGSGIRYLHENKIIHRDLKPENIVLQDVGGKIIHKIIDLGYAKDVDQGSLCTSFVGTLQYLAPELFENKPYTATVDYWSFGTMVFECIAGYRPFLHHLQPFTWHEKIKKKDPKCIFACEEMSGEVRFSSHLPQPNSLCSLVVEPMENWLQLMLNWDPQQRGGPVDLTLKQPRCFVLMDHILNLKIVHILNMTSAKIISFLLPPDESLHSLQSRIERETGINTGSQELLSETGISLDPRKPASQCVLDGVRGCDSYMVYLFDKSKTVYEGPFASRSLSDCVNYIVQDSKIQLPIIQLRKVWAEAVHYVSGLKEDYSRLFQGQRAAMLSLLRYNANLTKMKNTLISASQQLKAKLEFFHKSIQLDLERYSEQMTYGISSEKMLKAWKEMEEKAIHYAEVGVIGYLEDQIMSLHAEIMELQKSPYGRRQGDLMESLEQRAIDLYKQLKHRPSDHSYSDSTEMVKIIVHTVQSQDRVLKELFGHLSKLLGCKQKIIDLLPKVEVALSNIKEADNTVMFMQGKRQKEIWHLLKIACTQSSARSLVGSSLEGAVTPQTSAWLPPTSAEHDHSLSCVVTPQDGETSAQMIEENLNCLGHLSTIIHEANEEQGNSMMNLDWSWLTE
Data set [7] addresses PI3-kinase p110-alpha/p85-alpha (Homo sapiens) (UniProt P27986+P42336). Description: Inhibition of recombinant full length human PI3K p110alpha/p85alpha assessed as residual activity at 10 uM incubated for 40 mins using phosphatidylinositol-4,5 bisphosphate as substrate in presence of [gamma-33P]ATP at Km concentration by radiometric assay relative to control. It is filed as protein-complex assay.

Data set [8] deals with Serine/threonine-protein kinase pim-1 (Homo sapiens) (UniProt P11309). Put plainly: Inhibition of recombinant full length human PIM1 assessed as residual activity at 10 uM using KKRNRTLTV as substrate incubated for 40 mins in presence of [gamma-33P]ATP at Km concentration by radiometric assay relative to control.
Data set [9] deals with Ribosomal protein S6 kinase beta-1 (Homo sapiens), P23443 [T412E]. Description: Inhibition of recombinant human p70S6K T412E mutant (1 to 421 residues) assessed as residual activity at 10 uM incubated for 40 mins in presence of [gamma-33P]ATP at Km concentration by radiometric assay relative to control.
Sequence of Ribosomal protein S6 kinase beta-1 (Homo sapiens), P23443 [T412E] (P23443 whole entry T412E, looked up, the tested form may be a part): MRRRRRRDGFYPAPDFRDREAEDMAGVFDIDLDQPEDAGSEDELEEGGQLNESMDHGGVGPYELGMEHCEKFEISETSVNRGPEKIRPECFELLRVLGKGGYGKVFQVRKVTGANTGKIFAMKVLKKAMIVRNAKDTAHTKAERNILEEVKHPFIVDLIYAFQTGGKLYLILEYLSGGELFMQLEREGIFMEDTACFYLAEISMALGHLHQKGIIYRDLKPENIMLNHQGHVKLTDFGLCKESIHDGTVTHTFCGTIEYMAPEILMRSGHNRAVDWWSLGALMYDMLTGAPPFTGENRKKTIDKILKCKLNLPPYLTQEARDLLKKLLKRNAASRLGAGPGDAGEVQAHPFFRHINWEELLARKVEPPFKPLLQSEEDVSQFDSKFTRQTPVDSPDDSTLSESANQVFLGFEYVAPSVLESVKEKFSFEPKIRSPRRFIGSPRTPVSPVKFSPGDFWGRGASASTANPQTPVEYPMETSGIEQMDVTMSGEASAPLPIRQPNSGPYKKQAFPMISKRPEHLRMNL
Data set [10] addresses CDK7/Cyclin H/MNAT1 (Homo sapiens) (UniProt P51946+P50613+P51948). Description: Inhibition of human full length recombinant CDK7/cyclinH/MAT1 assessed as residual activity at 10 uM using peptide as substrate incubated for 40 mins in presence of [gamma-33P]ATP at Km concentration by radiometric assay relative to control. It is filed as protein-complex assay.
Data set [11] deals with Serine/threonine-protein kinase mTOR (Homo sapiens) (UniProt P42345). Description: Inhibition of full length recombinant human mTOR assessed as residual activity at 10 uM incubated for 40 mins in presence of [gamma-33P]ATP at Km concentration by radiometric assay relative to control.
The target of data set [12] is Protein kinase C theta type (Homo sapiens) (UniProt Q04759). Description: Inhibition of recombinant full length human PKCtheta assessed as residual activity at 10 uM using histone H1 as substrate incubated for 40 mins in presence of [gamma-33P]ATP at Km concentration by radiometric assay relative to control.
Sequence of Protein kinase C theta type (Homo sapiens) (Q04759 whole entry, looked up): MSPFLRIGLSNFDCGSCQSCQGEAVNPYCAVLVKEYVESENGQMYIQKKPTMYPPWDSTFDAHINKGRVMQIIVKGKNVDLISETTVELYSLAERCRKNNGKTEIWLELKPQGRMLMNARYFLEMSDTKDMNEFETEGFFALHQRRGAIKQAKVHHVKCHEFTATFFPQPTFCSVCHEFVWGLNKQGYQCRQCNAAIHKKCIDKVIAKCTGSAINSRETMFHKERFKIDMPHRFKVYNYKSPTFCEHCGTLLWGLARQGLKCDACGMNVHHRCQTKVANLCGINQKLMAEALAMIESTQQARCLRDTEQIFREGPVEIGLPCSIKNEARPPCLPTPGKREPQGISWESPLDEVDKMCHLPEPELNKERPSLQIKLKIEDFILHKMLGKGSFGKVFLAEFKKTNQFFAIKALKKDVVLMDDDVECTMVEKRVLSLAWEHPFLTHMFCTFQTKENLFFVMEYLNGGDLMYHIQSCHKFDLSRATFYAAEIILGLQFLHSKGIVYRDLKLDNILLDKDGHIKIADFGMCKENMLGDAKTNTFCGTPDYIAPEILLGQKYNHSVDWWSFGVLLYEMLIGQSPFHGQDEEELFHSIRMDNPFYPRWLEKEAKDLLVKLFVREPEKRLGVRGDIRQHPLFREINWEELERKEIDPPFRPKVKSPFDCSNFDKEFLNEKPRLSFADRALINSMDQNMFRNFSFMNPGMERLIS
Data set [13] addresses PI3K p110 beta/p85 alpha (Homo sapiens) (UniProt P27986+P42338). Description: Inhibition of recombinant full length human PI3K p110beta/p85alpha assessed as residual activity at 10 uM incubated for 40 mins in presence of [gamma-33P]ATP at Km concentration by radiometric assay relative to control. It counts as protein-complex assay.
In data set [14] the target is SRSF protein kinase 1 (Homo sapiens) (UniProt Q96SB4). Description: Inhibition of recombinant human SRPK1 (2 to end residues) assessed as residual activity at 10 uM using RSRSRSRSRSRSRSR as substrate incubated for 40 mins in presence of [gamma-33P]ATP at Km concentration by radiometric assay relative to control.
Sequence of SRSF protein kinase 1 (Homo sapiens) (Q96SB4 whole entry, canonical isoform): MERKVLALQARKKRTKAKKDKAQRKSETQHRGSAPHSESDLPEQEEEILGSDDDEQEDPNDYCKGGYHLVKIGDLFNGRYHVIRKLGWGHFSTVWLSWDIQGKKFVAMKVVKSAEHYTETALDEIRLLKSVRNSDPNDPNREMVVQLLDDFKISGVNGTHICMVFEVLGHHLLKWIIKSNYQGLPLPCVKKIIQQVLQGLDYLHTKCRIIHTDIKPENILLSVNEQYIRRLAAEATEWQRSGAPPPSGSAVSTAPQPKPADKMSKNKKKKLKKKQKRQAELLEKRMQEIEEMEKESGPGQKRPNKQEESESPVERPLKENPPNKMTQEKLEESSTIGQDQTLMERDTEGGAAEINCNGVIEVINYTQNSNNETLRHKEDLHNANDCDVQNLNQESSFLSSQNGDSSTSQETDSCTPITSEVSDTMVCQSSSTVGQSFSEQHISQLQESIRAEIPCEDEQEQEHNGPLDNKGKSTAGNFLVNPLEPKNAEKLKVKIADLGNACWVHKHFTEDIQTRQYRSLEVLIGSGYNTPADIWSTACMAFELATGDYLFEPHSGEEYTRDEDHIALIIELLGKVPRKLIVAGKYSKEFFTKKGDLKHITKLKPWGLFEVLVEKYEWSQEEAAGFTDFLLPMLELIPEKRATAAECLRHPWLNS
In data set [15] the target is T1, Inositol hexakisphosphate kinase 1 (Homo sapiens, UniProt Q92551). Description: Inhibition of IP6K1 (unknown origin) in presence of ATP at Km concentration by Cheng-Prusoff equation analysis. The gist of the method: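 Purified IP6K isoforms run in the ADP-Glo Max kinase assay with 1 mM ATP. Measured IC50 values converted to Ki with the Cheng-Prusoff equation.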

For data set [16], the target named is Insulin-like growth factor 1 receptor (Homo sapiens) (UniProt P08069). Description: Inhibition of human recombinant IGF1R (959 to end residues) assessed as residual activity at 10 uM using KKKSPGEYVNIEF as substrate incubated for 40 mins in presence of [gamma-33P]ATP at Km concentration by radiometric assay relative to control.
In data set [17] the target is Inositol hexakisphosphate kinase 2 (Homo sapiens, UniProt Q9UHH9). Description: Inhibition of IP6K2 (unknown origin) incubated for 30 mins using IP6 as substrate in presence of ATP by ADP-Glo reagent based luminescence assay. The method, boiled down:
(§1)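 Luminescent ADP-Glo Max format adapted for IP6K, with purified enzyme and ATP at 1 mM, which is consumed as the kinase reaction proceeds. IC50 taken from the resulting inhibition data.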
On the technique in general: In ADP-Glo the light output rises with the ADP produced.

The species named for data set [18] is Homo sapiens. Put plainly: Inhibition of recombinant human PAK2 L150F/P225T/A339 deletion/V383I mutant (3 to end residues) assessed as residual activity at 10 uM using KEAKEKRQEQIAKR as substrate incubated for 40 mins in presence of [gamma-33P]ATP at Km concentration by radiometric assay relative to control.
For data set [19], the target named is Inositol hexakisphosphate kinase 3 (Homo sapiens, UniProt Q96PC2). Put plainly: Inhibition of IP6K3 (unknown origin) incubated for 120 mins using IP6 as substrate in presence of ATP by ADP-Glo reagent based luminescence assay. The gist of the method:
as §1

Data set [20] addresses T1, Inositol hexakisphosphate kinase 1. Put plainly: Binding affinity to IP6K1 (unknown origin) assessed as change in melting temperature by SYPRO orange dye-based assay. The gist of the method: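 Thermal shift format. Purified IP6K1 heated across a temperature gradient with the ligand at several concentrations. Binding read as the rise in protein melting temperature, including the maximal Tm shift (TmMax).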

Data set [21] is filed under the species Homo sapiens. Description: Selectivity ratio of Ki for IP6K3 (unknown origin) to Ki for IP6K1 (unknown origin). The gist of the method: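 Purified IP6K1, IP6K2 and IP6K3 were each tested in an ADP-Glo Max luminescence assay optimized for IP6K, with 1 mM ATP consumed as the kinase reaction proceeds. IC50 values from each isoform were converted to Ki with the Cheng-Prusoff equation, and the Ki ratio versus IP6K1 was taken.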

Sequence of Inositol hexakisphosphate kinase 2 (Q9UHH9 whole entry): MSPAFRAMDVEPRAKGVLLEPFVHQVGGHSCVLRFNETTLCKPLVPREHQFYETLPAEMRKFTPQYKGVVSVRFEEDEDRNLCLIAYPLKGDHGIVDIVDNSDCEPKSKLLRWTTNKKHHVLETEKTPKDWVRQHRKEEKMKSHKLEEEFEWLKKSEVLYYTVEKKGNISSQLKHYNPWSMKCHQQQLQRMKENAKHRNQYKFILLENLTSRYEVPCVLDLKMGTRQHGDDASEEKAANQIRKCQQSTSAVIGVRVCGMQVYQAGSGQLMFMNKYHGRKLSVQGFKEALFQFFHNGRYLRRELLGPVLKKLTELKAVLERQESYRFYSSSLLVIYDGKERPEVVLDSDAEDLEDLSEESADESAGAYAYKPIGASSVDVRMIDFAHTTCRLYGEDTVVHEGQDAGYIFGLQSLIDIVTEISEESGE
Sequence of Inositol hexakisphosphate kinase 3 (Q96PC2 whole entry): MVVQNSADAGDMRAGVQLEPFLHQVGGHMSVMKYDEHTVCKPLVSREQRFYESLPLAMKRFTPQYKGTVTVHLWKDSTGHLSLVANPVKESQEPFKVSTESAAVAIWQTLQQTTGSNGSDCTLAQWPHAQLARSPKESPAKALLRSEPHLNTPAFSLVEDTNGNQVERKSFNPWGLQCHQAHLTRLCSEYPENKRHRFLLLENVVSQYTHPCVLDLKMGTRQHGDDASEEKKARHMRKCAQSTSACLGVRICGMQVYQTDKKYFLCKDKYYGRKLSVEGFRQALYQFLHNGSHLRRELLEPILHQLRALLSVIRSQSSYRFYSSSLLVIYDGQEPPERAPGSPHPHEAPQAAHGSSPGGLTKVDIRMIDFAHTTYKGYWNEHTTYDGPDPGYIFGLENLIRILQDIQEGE

For orientation: Ki means a dissociation constant, usually derived from enzyme kinetics or from competition with a known ligand. In general, IC50 refers to the point on the concentration scale where inhibition reaches its midpoint. Broadly, the ΔTm is the shift of the melting midpoint relative to a reference. For `COc1ccc2c(CCNc3nc(NCc4ccc(=O)[nH]c4)c4nc[nH]c4n3)c[nH]c2c1`, the Activity in data set [1] amounted to 96%; in [2], 60%; in [4] it was 91%; in [5] it was 97%; in [6], 109%; in [7] it was 99%. The Activity is 82% in data set [8]; 94% in data set [9]; 48% in [10]; 85% in [11]; 87% in data set [12]; 93% in data set [13]. The Activity in data set [14] came to 91%; in data set [16], 86%; in data set [18] it was 98%. Moreover, the t1/2 in data set [3] amounted to 38 min. The inhibition constant Ki in data set [15] turned out to be 0.2 µM. Further, the 50% inhibitory concentration (IC50) in data set [17] came out at 20 µM; in data set [19], 15 µM. Besides, the thermal shift (ΔTm) in data set [20] was 6.6 °C. Also, in [21], the Ratio Ki worked out at 48.1.

(Values after ChEMBL document CHEMBL4396947, “Synthesis and characterization of novel isoform-selective IP6K1 inhibitors” (Bioorg Med Chem Lett, 2019).)
